Data set [1] has as its system Human FAAH. Particulars: read-out: Human FAAH IC50; literature values ref 27; cited from earlier work.
In data set [2] the test system is LPS-induced inflammatory pain. Nature of the data set: LPS-induced inflammatory pain model. Particulars: rat, 100 mg/kg oral, LPS intraplantar, 6-h time-course, n=4/group. The format is in vivo.
The nature of data set [3]: Pharmacokinetics after oral administration in rats. Format: in vivo. Particulars: rat, 100 mg/kg oral. The essentials:
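Male Sprague-Dawley rats, 8 weeks old, 250–300 g, n=4/group. Test compound given once at 100 mg/kg in 100% NEOBEE 1053 by oral gavage. Each sample added to 100 μL water with 0.1% EDTA, vortexed, stored at −80 °C, then processed and quantified by a previously reported method.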

Data set [4] deals with CB1 receptor. Particulars: cited from earlier work.
Data set [5] has as its target T1, recombinant human sEH (Homo sapiens, UniProt P34913).
T1 sequence (P34913 1-555): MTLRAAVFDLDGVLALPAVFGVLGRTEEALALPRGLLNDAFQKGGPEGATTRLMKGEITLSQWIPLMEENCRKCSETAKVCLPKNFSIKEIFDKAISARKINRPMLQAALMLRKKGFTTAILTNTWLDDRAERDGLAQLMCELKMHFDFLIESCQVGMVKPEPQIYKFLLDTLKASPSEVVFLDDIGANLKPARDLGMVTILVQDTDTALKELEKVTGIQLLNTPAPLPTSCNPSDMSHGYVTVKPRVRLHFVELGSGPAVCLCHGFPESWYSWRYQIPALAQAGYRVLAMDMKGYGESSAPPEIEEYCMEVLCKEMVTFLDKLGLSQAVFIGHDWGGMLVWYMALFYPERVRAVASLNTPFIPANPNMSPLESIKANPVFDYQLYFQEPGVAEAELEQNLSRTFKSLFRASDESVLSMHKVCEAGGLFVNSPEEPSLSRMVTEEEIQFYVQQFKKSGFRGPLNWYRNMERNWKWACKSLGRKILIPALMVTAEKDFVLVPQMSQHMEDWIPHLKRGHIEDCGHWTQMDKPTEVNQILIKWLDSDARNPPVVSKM
Nature of the data set: sEH inhibition assay. Format: biochemical. In outline: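 Fluorescence assay on recombinant human sEH, test compound in serial dilution. Substrate MNPC at 5 μM final is hydrolysed to fluorescent 6-methoxynaphthaldehyde, read at λex 330 nm and λem 465 nm. IC50 determined in triplicate and the mean reported. Reference inhibitor t-TUCB run in parallel to validate the assay.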

The structures appear in SMILES notation. Entries after “also recorded” stand apart in the source; their conditions may differ. A value given as a limit tells only on which side of the number the result lay.

Broadly, the IC50 is the midpoint of a concentration-inhibition curve. For `CCCCCCCCCCCCCCCC(=O)NCc1ccccc1` [Compound 1, N-benzylpalmitamide], the IC50 in data set [1] is more than 100 µM.
Consider `CCCCCCCCCCCCCCCCCC(=O)NCc1ccccc1` [Compound 2, N-Benzyloctadecanamide], for which, in data set [1], the IC50 is more than 100 µM.
Consider `CCCCCCCC/C=C\CCCCCCCC(=O)NCc1ccccc1` [Compound 3, N-Benzyloctadec-9Z-enamide], for which the IC50 in data set [1] was 16.7 µM.
As for `CCCCC/C=C\C/C=C\CCCCCCCC(=O)NCc1ccccc1` [Compound 4, N-Benzyloctadeca-9Z,12Z-dienamide], the “paw withdrawal thresholds (pain relief) relative to vehicle control” value in data set [2] (100 mg/kg) is reported as “significantly increased; also recorded: efficacious”. Moreover, in data set [3], the “time at which concentration peaked in the blood” value is not above 3 h. The IC50 in data set [1] was 10.8 µM. The “binding to the CB1 receptor” value in data set [4] is on record as “selectively bind”.
For `CC/C=C\C/C=C\C/C=C\CCCCCCCC(=O)NCc1ccccc1` [Compound 5, N-Benzyloctadeca-9Z,12Z,15Z-trienamide], in data set [2], the “paw withdrawal thresholds (pain relief) relative to vehicle control” value is recorded as “not significant”. Further, the IC50 in data set [1] was 41.8 µM.
`CCCCCCCC/C=C\CCCCCCCC(=O)NCc1cccc(OC)c1` [Compound 10, N-(3-Methoxybenzyl)octadec-9Z-enamide]: the IC50 in data set [1] was 11 µM.
In the case of `CCCCC/C=C\C/C=C\CCCCCCCC(=O)NCc1cccc(OC)c1` [Compound 11, N-(3-Methoxybenzyl)octadeca-9Z,12Z-dienamide], the IC50 in data set [1] is 10.3 µM.
Turning to `CC/C=C\C/C=C\C/C=C\CCCCCCCC(=O)NCc1cccc(OC)c1` [Compound 12, N-(3-Methoxybenzyl)octadeca-9Z,12Z,15Z-trienamide], in data set [1], the IC50 was 13.7 µM.
For `CCCCC/C=C\C/C=C\CCCCCCCC(=O)NCCc1ccccc1` [Compound 18, N-Phenethyloctadeca-9Z,12Z-dienamide], in data set [5], the IC50 was found to be 0.028 µM.

These data come from PMC7888481 (Journal of natural products, 2020).
